For orientation: inhibition means the share of the control response that was lost under treatment. The half-life is the time needed for the level to fall by half in the phase considered. Broadly, the AUC(0-t) is exposure summed from dosing to a finite time, without extrapolation to infinity. As a reminder, the Tmax is the time at which the peak concentration occurs. The inhibition in vivo is the relative decrease from the control value, in per cent. The term AUC denotes the area under the concentration-time curve, a measure of exposure. What is called AUC(0-inf) is the area under the concentration-time curve extrapolated to infinity.

Calls of active or inactive are those of the source.

This note sets out measurements from ChEMBL document CHEMBL4028848, “Discovery of N-{4-[5-(4-Fluorophenyl)-3-methyl-2-methylsulfanyl-3H-imidazol-4-yl]-pyridin-2-yl}-acetamide (CBS-3595), a Dual p38α MAPK/PDE-4 Inhibitor with Activity against TNFα-Related Diseases” (J Med Chem, 2017).

Data set [1] addresses Mitogen-activated protein kinase 8 (Homo sapiens) (UniProt P45983). Put plainly: Inhibition of JNK1alpha1 (unknown origin) at 10 uM.
Data set [2] has as its system Liver. Nature of the data set: Drug level in rat liver microsomes treated with CBS-3595 at 10 to 100 uM. It is filed as ADME, microsome. Put shortly: (§1)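 Test compound incubated at 10, 30 and 100 μM with liver microsomes from rat, Cynomolgus monkey or human, and metabolites monitored.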
The subject of a further data set is Canis familiaris. Put plainly: AUC (0 to t) in Beagle dog assessed as 4-(4-(4-fluorophenyl)-1-methyl-2-(methylsulfinyl)-1H-imidazol-5-yl)pyridin-2-amine level at 40 mg/kg, po by LC-MS/MS analysis. Conditions: in vivo. In kind it is ADME, organism-based, Canis lupus familiaris. The essentials:
(§2)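 Toxicokinetics from a maximum-tolerated-dose study in four Beagle dogs given 40 mg/kg orally. Plasma levels of both parent and its predominant metabolite were monitored.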

Data set [3] addresses Tyrosine-protein kinase Lck (Homo sapiens) (UniProt P06239). Put plainly: Inhibition of Lck (unknown origin) at 10 uM.
The target in data set [4] is Mitogen-activated protein kinase 14 (Homo sapiens, UniProt Q16539). Nature of the data set: Inhibition of MKK6-mediated p38alpha MAPK (unknown origin) phosphorylation up to 10 uM.
Data set [5] has as its system Rattus norvegicus. Put plainly: Toxicity in Sprague-Dawley rat assessed as increase in ptyalism at 150 mg/kg, po administered via gavage for daily 28 days followed by 2 weeks off without dosing. In kind it is organism-based. Conditions: in vivo.
For data set [6], the system named is Rattus norvegicus. Nature of the data set: Toxicity in Sprague-Dawley rat assessed as mortality at 2000 mg/kg, po administered via gavage after 14 days. In kind it is organism-based. The settings on record: in vivo, 336 h.
A short description of data set [7]: Drug metabolism in human primary hepatocytes assessed as CBS-3846 formation at 10 to 100 uM. In kind it is ADME, cell-based, Hepatocyte.
Data set [8] can be described thus: Half life in mongrel dog at 30 mg/kg, po by LC-MS/MS analysis. It is filed as ADME, organism-based, Canis lupus familiaris. Conditions: in vivo. Put shortly: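 Oral single-dose PK; plasma concentrations of parent and metabolite measured. Dogs: blood sampled 0.25 to 24 h after dosing. Humans: healthy subjects, placebo-controlled single-blind randomized consecutive dosing, plasma sampled predose and 0.25–36 h post dose. 10 mg also given fasting and fed in crossover. Parameters derived from individual concentration–time profiles.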

Data set [9] concerns the target Casein kinase I isoform delta (Homo sapiens) (UniProt P48730). Nature of the data set: Inhibition of CK1delta (unknown origin) at 10 uM relative to control.
For data set [10], the target named is Tyrosine-protein kinase Lyn (Homo sapiens) (UniProt P07948). Put plainly: Inhibition of Lyn (unknown origin) at 10 uM relative to control.
A further data set deals with Bone marrow cell. Put plainly: Clastogenicity in mouse bone marrow cells by microneucleus test. It is filed as toxicity, cell-based. The essentials:
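In vivo micronucleus test in mouse bone marrow.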

Data set [11] concerns the target Mitogen-activated protein kinase 10 (Homo sapiens) (UniProt P53779). Put plainly: Inhibition of JNK3 (unknown origin) at 10 uM relative to control.
Data set [12] in a line: AUC (0 to t) in male Sprague-Dawley rat at 30 mg/kg, po by LC-MS/MS analysis. In kind it is ADME, organism-based. Conditions: in vivo. Put shortly:
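Rats of each sex received a single oral dose of 30 mg/kg. Plasma concentration–time profiles of parent were determined separately for females and males.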

The subject of another data set is Salmonella typhimurium. Put plainly: Genotoxicity in Salmonella typhimurium in absence of S9 fraction by Ames test. Conditions: salmonella enterica subsp. enterica serovar typhimurium. It is filed as toxicity. Put shortly: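 Bacterial reverse mutation (Ames) test in S. typhimurium and E. coli strains, run with and without S9 mix.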
On the technique in general: The Ames test detects mutagens through reverse mutation in bacteria.

For a further data set, the system named is Serum. Put plainly: Drug uptake in male Lewis rat serum at 10 mg/kg, po by LC-MS/MS analysis. In kind it is ADME, organism-based. The settings on record: in vivo. Put shortly:
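Male Lewis rats were dosed orally at 10 mg/kg 1 h before an i.v. LPS challenge of 0.1 mg/kg. Serum drug concentration was measured 1.5 h after LPS.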

Data set [13] is described as follows: Tmax in male Sprague-Dawley rat at 30 mg/kg, po by LC-MS/MS analysis. In kind it is ADME, organism-based. The settings on record: in vivo.
A short description of data set [14]: Drug uptake in LPS-stimulated female Lewis rat serum at 10 mg/kg, po pretreated for 3 hrs followed by LPS addition measured after 1.5 hrs post dose. It is filed as ADME, organism-based. Conditions: read-out: Drug uptake. Put shortly: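 Female Lewis rats, n = 8/group, dosed orally at 10 mg/kg at 1, 3 or 5 h before LPS challenge. Serum aliquots taken 1.5 h after LPS were used to measure drug concentration.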

For data set [15], the system named is Liver. Put plainly: Drug metabolism in rat liver microsomes assessed as N-(4-(4-(4-fluorophenyl)-1-methyl-2-(methylsulfinyl)-1H-imidazol-5-yl)pyridin-2-yl)acetamide formation at 10 to 100 uM. It is filed as ADME, microsome. Put shortly: as §1
A short description of data set [16]: Drug metabolism in human primary hepatocytes assessed as CBS-3728 formation at 10 to 100 uM. In kind it is ADME, cell-based, Hepatocyte.
For another data set, the system named is Mus musculus. Nature of the data set: Antiarthritic activity in human TNF transgenic mouse model assessed as reduction in bone erosion at 20 to 50 mg/kg/day, po for 10 weeks. It is filed as functional, organism-based. The essentials: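 Heterozygous human TNF transgenic mice (8 per group) were dosed orally for ten weeks with 20 or 50 mg/kg/day as a methylcellulose suspension, alongside vehicle and infliximab i.p. controls. Joint swelling and grip strength were scored weekly, and hind paws were examined histologically at the end.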

A short description of data set [17]: Tmax in female Sprague-Dawley rat at 30 mg/kg, po by LC-MS/MS analysis. In kind it is ADME, organism-based. Conditions: in vivo.
For data set [18], the system named is Rattus norvegicus. Nature of the data set: In vivo inhibition of P38 MAPKalpha in Sprague-Dawley rat assessed as decrease in LPS-stimulated TNFalpha level in serum at 10 mg/kg, po pretreated for 1 hr followed by LPS addition measured after 2 hrs relative to control. In kind it is functional. The essentials:
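Sprague–Dawley rats (8/group) were dosed orally with vehicle or 1, 3 or 10 mg/kg. LPS 0.1 mg/kg i.v. was given 1 h after dosing. Blood was collected 2 h later and serum TNFα measured. Inhibition was calculated relative to the mean of vehicle-treated animals.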

Data set [19] can be described thus: Tmax in Beagle dog at 40 mg/kg, po by LC-MS/MS analysis. In kind it is ADME, organism-based, Canis lupus familiaris. Conditions: in vivo.
The nature of data set [20]: Tmax in cynomolgus monkey at 20 mg/kg, po measured on day 1 and 27 post dose by LC-MS/MS analysis. It is filed as ADME, organism-based, Macaca fascicularis. Conditions: in vivo.
A further data set concerns Homo sapiens. Nature of the data set: AUC (infinity) in human assessed as 4-(4-(4-fluorophenyl)-1-methyl-2-(methylsulfinyl)-1H-imidazol-5-yl)pyridin-2-amine formation at 20 mg, po administered as single dose. In kind it is ADME, organism-based. The arrangement: dose 20 mg, time infinity, route oral. Conditions: in vivo. Put shortly:
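Placebo-controlled, single-blind, randomized, consecutive-dosing study in healthy subjects given single oral doses, with 10 mg also given fasting and fed in a crossover. Plasma parent and active metabolite were measured predose and from 0.25 to 36 h post dose. PK parameters were derived from individual concentration–time profiles and reported as means.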

Data set [21] concerns Rattus norvegicus. Put plainly: Toxicity in rat assessed as excessive defecation at 30 to 300 mg/kg, po administered as single dose. The settings on record: in vivo. It is filed as organism-based.
A further data set has as its system Lymphocyte. Nature of the data set: Clastogenicity in human lymphocytes in absence of S9 fraction by microneucleus test. It is filed as toxicity, cell-based. The essentials:
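Cytogenetic clastogenicity assay in cultured human lymphocytes, run with and without S9 mix.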

Data set [22] relates to Rattus norvegicus. Nature of the data set: Toxicity in Sprague-Dawley rat assessed as piloerection at 2000 mg/kg, po administered via gavage measured on day 1 and 2. In kind it is organism-based. Conditions: in vivo.
The test system of a further data set is Cynomolgus monkey. Put plainly: Toxicity in cynomolgus monkey assessed as effect on mean blood preasure at 6 to 20 mg/kg, po. In kind it is organism-based, Macaca fascicularis. The settings on record: in vivo.
The target in data set [23] is Dual specificity mitogen-activated protein kinase kinase 4 (Homo sapiens) (UniProt P45985). Nature of the data set: Inhibition of MKK4 (unknown origin) at 10 uM relative to control.
Data set [24] can be described thus: AUC (0 to infinity) in Beagle dog at 40 mg/kg, po by LC-MS/MS analysis. In kind it is ADME, organism-based, Canis lupus familiaris. The arrangement: dose 40 mg/kg, time infinity, route oral. Conditions: in vivo. Put shortly:
as §2

Dual specificity mitogen-activated protein kinase kinase 4 (Homo sapiens), sequence (P45985 whole entry): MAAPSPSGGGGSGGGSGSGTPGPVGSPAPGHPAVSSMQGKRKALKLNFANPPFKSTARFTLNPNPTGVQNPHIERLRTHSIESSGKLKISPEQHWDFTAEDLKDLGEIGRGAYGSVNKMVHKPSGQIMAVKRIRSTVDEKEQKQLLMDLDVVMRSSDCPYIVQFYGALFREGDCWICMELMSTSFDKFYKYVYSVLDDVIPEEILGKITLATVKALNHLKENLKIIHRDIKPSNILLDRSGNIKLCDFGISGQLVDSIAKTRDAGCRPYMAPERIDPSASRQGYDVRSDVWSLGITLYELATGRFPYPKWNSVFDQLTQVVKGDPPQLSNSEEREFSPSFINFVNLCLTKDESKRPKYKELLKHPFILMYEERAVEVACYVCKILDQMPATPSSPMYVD
Tyrosine-protein kinase Lyn (Homo sapiens), sequence (P07948 2-512 limits assumed): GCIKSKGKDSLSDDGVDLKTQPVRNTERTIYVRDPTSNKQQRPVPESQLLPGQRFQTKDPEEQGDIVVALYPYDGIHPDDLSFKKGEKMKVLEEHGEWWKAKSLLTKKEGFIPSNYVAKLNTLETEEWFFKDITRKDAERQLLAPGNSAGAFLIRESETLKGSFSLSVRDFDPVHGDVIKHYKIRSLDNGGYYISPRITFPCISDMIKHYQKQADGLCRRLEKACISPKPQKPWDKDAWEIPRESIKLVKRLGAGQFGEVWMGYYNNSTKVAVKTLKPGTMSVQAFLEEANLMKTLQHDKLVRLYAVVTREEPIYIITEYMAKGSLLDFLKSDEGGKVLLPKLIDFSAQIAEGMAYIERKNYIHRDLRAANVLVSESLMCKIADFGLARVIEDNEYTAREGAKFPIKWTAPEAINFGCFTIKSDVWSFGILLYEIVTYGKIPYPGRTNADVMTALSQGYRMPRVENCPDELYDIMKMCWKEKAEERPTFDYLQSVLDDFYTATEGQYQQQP
Tyrosine-protein kinase Lck (Homo sapiens), sequence (P06239 2-509 limits assumed): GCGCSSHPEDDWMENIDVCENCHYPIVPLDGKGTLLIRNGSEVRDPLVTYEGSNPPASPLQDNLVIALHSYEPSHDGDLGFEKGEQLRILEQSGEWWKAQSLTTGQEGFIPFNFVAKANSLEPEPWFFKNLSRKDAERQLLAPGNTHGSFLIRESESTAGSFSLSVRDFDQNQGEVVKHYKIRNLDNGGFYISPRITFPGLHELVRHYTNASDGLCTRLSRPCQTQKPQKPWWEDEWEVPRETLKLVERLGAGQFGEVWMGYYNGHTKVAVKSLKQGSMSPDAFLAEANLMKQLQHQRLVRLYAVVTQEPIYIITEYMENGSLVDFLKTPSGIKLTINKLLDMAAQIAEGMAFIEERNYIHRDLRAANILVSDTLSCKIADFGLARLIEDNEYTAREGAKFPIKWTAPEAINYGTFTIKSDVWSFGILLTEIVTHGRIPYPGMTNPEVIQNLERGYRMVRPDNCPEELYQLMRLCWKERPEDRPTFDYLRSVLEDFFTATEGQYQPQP
Mitogen-activated protein kinase 8 (Homo sapiens), sequence (P45983 whole entry): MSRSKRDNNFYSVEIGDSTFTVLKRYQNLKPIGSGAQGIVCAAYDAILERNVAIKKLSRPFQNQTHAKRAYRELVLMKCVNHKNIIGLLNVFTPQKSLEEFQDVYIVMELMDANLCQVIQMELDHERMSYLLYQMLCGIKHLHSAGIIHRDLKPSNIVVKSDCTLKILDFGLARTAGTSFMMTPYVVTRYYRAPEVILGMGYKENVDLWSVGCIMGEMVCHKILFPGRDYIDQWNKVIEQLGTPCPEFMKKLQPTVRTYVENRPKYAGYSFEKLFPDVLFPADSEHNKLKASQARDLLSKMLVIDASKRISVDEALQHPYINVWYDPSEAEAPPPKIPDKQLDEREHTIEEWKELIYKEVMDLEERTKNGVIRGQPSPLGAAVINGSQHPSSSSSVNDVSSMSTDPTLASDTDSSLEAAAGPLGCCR
Casein kinase I isoform delta (Homo sapiens), sequence (P48730 whole entry, looked up, canonical isoform): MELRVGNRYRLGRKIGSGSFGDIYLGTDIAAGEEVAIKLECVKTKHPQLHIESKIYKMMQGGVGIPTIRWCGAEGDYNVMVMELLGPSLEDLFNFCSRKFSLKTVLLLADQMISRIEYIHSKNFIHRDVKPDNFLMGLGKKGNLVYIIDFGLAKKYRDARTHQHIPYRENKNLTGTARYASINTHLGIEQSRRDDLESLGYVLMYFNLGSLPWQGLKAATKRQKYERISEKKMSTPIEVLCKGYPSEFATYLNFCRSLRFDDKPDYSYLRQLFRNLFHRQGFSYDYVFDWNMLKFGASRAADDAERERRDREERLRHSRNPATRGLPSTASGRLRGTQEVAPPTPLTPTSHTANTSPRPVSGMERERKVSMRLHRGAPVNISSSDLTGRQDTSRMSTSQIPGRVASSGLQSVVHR
Mitogen-activated protein kinase 14, sequence (Q16539 whole entry): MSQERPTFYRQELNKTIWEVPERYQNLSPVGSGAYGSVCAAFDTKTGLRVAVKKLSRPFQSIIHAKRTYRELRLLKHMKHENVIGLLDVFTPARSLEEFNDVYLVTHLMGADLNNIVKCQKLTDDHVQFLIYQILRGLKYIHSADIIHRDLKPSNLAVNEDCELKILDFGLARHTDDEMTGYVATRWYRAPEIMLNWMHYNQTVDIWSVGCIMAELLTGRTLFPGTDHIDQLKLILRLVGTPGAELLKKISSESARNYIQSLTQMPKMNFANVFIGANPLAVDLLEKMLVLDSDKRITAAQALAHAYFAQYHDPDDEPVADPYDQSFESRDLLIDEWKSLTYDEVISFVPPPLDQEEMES
Mitogen-activated protein kinase 10 (Homo sapiens), sequence (P53779 whole entry): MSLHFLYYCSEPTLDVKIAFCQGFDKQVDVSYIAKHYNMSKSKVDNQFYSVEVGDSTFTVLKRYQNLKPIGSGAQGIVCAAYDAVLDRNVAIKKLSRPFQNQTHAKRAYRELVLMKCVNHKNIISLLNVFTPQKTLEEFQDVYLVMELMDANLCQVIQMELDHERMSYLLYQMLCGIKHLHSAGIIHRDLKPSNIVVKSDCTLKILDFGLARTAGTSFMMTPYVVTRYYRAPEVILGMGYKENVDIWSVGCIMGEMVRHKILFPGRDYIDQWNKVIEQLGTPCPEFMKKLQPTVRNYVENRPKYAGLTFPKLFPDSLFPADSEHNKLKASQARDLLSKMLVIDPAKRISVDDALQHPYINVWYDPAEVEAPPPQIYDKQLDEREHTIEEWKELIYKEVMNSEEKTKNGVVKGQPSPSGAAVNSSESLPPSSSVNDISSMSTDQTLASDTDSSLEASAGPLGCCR

As for `Cn1c([S+](C)[O-])nc(-c2ccc(F)cc2)c1-c1ccnc(N)c1` (configuration not stated), the inhibition entry in [1] and in data set [3] was “inactive” in each case. For the same molecule, the Drug metabolism result in the data set with Liver [2] is given as “Metabolite_Detected”. Besides, the AUCt in the data set on Canis familiaris was 86.5 µM·h.

In the case of `CC(=O)Nc1cc(-c2c(-c3ccc(F)cc3)nc([S+](C)[O-])n2C)ccn1` (configuration not stated), the inhibition result in [4] is “inactive”. Moreover, the Activity result is recorded as “Toxic” with Rattus norvegicus [5]; “Non-Toxic” in the data set with Rattus norvegicus [6]; “Non-Toxic” in the data set with Bone marrow cell; “Non-Toxic” with Salmonella typhimurium; “Toxic” in the data set on Rattus norvegicus [21]; “Non-Toxic” in the data set with Lymphocyte. Also, the Activity entry with Rattus norvegicus [22] was “Toxic”; in the data set with Cynomolgus monkey it was “Non-Toxic”. The Drug metabolism result (in data set [7]; in the data set with Liver [15]; in data set [16]) was “Metabolite_Detected” in each case. In [8], this molecule showed a half-life of 3.85 h. For the same molecule, the inhibition in [9] came out at 94%; in [10], 31%; in data set [11], 76%; in data set [23] it was 37%. In data set [12], this molecule returned an AUC(0-t) of 29.8 µM·h. In the data set with Serum, this molecule showed a Drug uptake of 689 ng/mL. For the same molecule, the Tmax was 0.5 h in data set [13], 2 h in data set [17], 1.5 h in data set [19] and 4 h in data set [20]. Further, the concentration at 1.5 h in data set [14] turned out to be 526 ng/mL. Further, the result in the data set on Mus musculus was Active. The inhibition in vivo at 10 mg/kg in the data set on Rattus norvegicus [18] was found to be 96%. In addition, in the data set on Homo sapiens, the AUC amounted to 6.1022 µM·h. The AUC(0-inf) in [24] was found to be 120 µM·h.
